Results taken from ChEMBL document CHEMBL4371053, “A novel tetrazole analogue of resveratrol is a potent anticancer agent” (Bioorg Med Chem Lett, 2019).
Activity calls are given as the source filed them. No cut-off for these calls is given here.

Key:
NCI-H460 = assay: Growth inhibition of human NCI-H460 cells at 10 uM after 48 hrs by sulforhodamine B assay relative to control; assay type: functional; conditions: NCI-H460, 48 h, values are per cent of control
Outline: (§1)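 NCI-60 single-dose screen. Cells exposed to 10⁻⁵ M or to vehicle for 48 h. Growth measured by sulforhodamine B optical density before and after exposure. Reported as percent growth relative to vehicle control and to time-zero cell number; negative values indicate cell kill.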

NCI-H522 = assay: Growth inhibition of human NCI-H522 cells at 10 uM after 48 hrs by sulforhodamine B assay relative to control; assay type: functional; conditions: NCI-H522, 48 h, values are per cent of control; outline: as §1
KM12 = assay: Growth inhibition of human KM12 cells at 10 uM after 48 hrs by sulforhodamine B assay relative to control; assay type: functional; conditions: KM12, 48 h, values are per cent of control; outline: as §1
SF-539 = assay: Growth inhibition of human SF539 cells at 10 uM after 48 hrs by sulforhodamine B assay relative to control; assay type: functional; conditions: SF-539, 48 h, values are per cent of control; outline: as §1
MDA-MB-435 = assay: Growth inhibition of human MDA-MB-435 cells at 10 uM after 48 hrs by sulforhodamine B assay relative to control; assay type: functional; conditions: MDA-MB-435, 48 h, values are per cent of control; outline: as §1
SK-MEL-5 = assay: Growth inhibition of human SK-MEL-5 cells at 10 uM after 48 hrs by sulforhodamine B assay relative to control; assay type: functional; conditions: SK-MEL-5, 48 h, values are per cent of control; outline: as §1
OVCAR-3 = assay: Growth inhibition of human OVCAR3 cells at 10 uM after 48 hrs by sulforhodamine B assay relative to control; assay type: functional; conditions: OVCAR-3, 48 h, values are per cent of control; outline: as §1
A498 = assay: Growth inhibition of human A498 cells at 10 uM after 48 hrs by sulforhodamine B assay relative to control; assay type: functional; conditions: A498, 48 h, values are per cent of control; outline: as §1
DU-145 = assay: Growth inhibition of human DU145 cells at 10 uM after 48 hrs by sulforhodamine B assay relative to control; assay type: functional; conditions: DU-145, 48 h, values are per cent of control; outline: as §1
Tubulin (Homo sapiens) = Tubulin (Homo sapiens) (UniProt P68371+Q9H4B7+P0DPH7+P68366+Q13509+Q71U36+P04350+Q3ZCM7+P07437+P68363+Q9BQE3+Q6PEY2+Q13885+Q9BVA1+Q9BUF5); assay: Inhibition of tubulin (unknown origin) polymerization at 2 uM by immunoblot analysis; assay type: protein-complex assay
Outline: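 Cell-based assay. Cells were treated with compound at 1.0 and 2.0 μM. Polymerized tubulin (pellet) was separated from unpolymerized tubulin (supernatant), and both fractions were immunoblotted with anti-tubulin antibody.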

Structure (SMILES)	growth, % of control at 10 µM (NCI-H460) [%]	growth, % of control at 10 µM (NCI-H522) [%]	growth, % of control at 10 µM (KM12) [%]	growth, % of control at 10 µM (SF-539) [%]	growth, % of control at 10 µM (MDA-MB-435) [%]	growth, % of control at 10 µM (SK-MEL-5) [%]	growth, % of control at 10 µM (OVCAR-3) [%]	growth, % of control at 10 µM (A498) [%]	growth, % of control at 10 µM (DU-145) [%]	inhibition (Tubulin (Homo sapiens))
COc1ccc(/C(=C/c2cc(OC)c(OC)c(OC)c2)c2nnn[nH]2)cc1OC	106	90.2	99.8	96.2	102	96.4	118	89.5	106	–
COc1ccc(/C=C(/c2cc(OC)c(OC)c(OC)c2)c2nnn[nH]2)cc1	110	90.3	102	–	100	94.1	113	102	108	Active
COc1ccc(/C=C(/c2ccc([N+](=O)[O-])cc2)c2nnn[nH]2)c2ccccc12	103	89.4	111	104	105	97.1	112	112	113	Active
